The results in this text go back to BindingDB's records for doi:10.1016/j.bmcl.2005.07.045 (Shanghai Second Medical University, 2005).

pEC50: −log10 of the molar value.

The experiment addresses Muscarinic acetylcholine receptor M1/M2/M3/M4/M5. Briefly: Agonistic activity against Muscarinic acetylcholine receptor of guinea pig ileal longitudinal muscle. An outline of the steps:
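Ileal longitudinal muscle strips (1.5 cm) in 10 ml organ baths under 500 mg tension, equilibrated 30 min with bath fluid changed every 10 min. Isotonic contractions recorded during cumulative addition, about 3-fold concentration steps once each response is steady. Response expressed as percent of carbachol maximum. pEC50 determined graphically from dose–response curves, mean of three tests, t test.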
The compound `CC(=O)OC1CC2CC(OC(=O)c3ccc(C)cc3)CC1N2C` (centres undefined) gave a pEC50 of 5.36.
In the case of `CC(=O)OC1CC2CC(=O)CC1N2C` (centres undefined), the negative-log EC50 (pEC50) was 4.83.
As for `CCCCCCCCCC(=O)OC1CC2CC(OC(C)=O)C(C1)N2C` (centres undefined), the figure is 6.58; as for `CCCCCCC(=O)OC1CC2CC(OC(C)=O)C(C1)N2C` (centres undefined), 7.57.
As for `CC(=O)OC1CC2CC(OC(=O)/C=C\c3ccccc3)CC1N2` (centres undefined), the figure is 5.70; as for `COc1ccc(C(=O)OC2CC3CC(OC(C)=O)C(C2)N3C)cc1` (centres undefined), 4.52.
`COc1ccc(S(=O)(=O)OC2CC3CC(OC(C)=O)C(C2)N3C)cc1` (centres undefined) showed a pEC50 of 7.03.
The compound `CC(=O)OC1CC2CC(OC(C)=O)C(C1)N2C` (centres undefined) gave a pEC50 of 5.35.
Take `CCCCCCCC(=O)OC1CC2CC(OC(C)=O)C(C1)N2C` (centres undefined): the pEC50 is 8.76.
`CC(=O)OC1CC2NC1CCC2O` (centres undefined): the pEC50 is 7.10.
As for `CC(=O)OC1CC2CC(OS(=O)(=O)c3cccc(C)c3)CC1N2C` (centres undefined), the pEC50 is 7.05.
As for `CCC(=O)OC1CC2CC(OC(=O)CC)C(C1)N2C` (centres undefined), the figure is 4.37; as for `CCCC(=O)OC1CC2CC(OC(C)=O)C(C1)N2C` (centres undefined), 5.30.
As for `CC(=O)OC1CC2CC(OS(=O)(=O)c3ccccc3)CC1N2C` (centres undefined), the figure is 7.30; as for `CCCCCC(=O)OC1CC2CC(OC(=O)CCCCC)C(C1)N2C` (centres undefined), 8.32.
As for `CN1C2CC(=O)CC1C(O)C2` (centres undefined), the figure is 3.39; as for `CC(=O)OC1CC2CC(OC(=O)/C=C\c3ccccc3)CC1N2C` (centres undefined), 3.93; as for `CC(=O)OC1CC2CC(OS(=O)(=O)c3ccc(C)cc3)CC1N2C` (centres undefined), 6.98.
`CC(=O)OC1CC2CC(OS(=O)(=O)c3ccc([N+](=O)[O-])cc3)CC1N2C` (centres undefined) had a negative-log EC50 (pEC50) of 7.35.
As for `CCCCCC(=O)OC1CC2CC(OC(C)=O)C(C1)N2C` (centres undefined), the figure is 8.19.
As for `CC(=O)OC1CC2CCC(C1)N2C` (centres undefined), the figure is 4.10; as for `CC(=O)OC1CC2CC(Cl)CC1N2C` (centres undefined), 4.94.
`CC(=O)OC1CC2CCCC1N2` (centres undefined) [Acetic acid 8-aza-bicyclo[3.2.1]oct-6-yl ester] gave a pEC50 of 8.21.
Compound `CC(=O)OC1CC2CCCC1N2C` (centres undefined) [Acetic acid 8-methyl-8-aza-bicyclo[3.2.1]oct-6-yl ester] gave a pEC50 of 4.61.

The pEC50 is the negative decadic logarithm of the EC50, by convention in mol/L. The low end stands for a large EC50, the high end for a small EC50.
